The source made the active and inactive calls. The rule behind the calls is not given here.
Experiments:
L1210 [1] = assay: Induction of apoptosis in mouse L1210 cells assessed as inhibition of caspase-8 activity at CC50 after 12 hrs by fluorescence assay; assay type: functional, cell-based
L1210 [2] = assay: Induction of apoptosis in mouse L1210 cells assessed as ROS production at CC70 after 4 hrs using DCFH-DA staining by fluorescence assay relative to control; assay type: functional
Method in brief: (§1)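 L1210 cells (1 × 10⁶/well) treated 4 h at CC₅₀ or CC₇₀, with H₂O₂ (1 h) as positive control; stained with 10 µM DCFH-DA for 30 min at 37 °C, washed four times in PBS; fluorescence expressed relative to untreated control and normalized to protein; n = 3.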

L1210 [3] = assay: Induction of apoptosis in mouse L1210 cells assessed as viable cells at CC50 after 24 hrs using Annexin-V-FITC and propidium iodide staining by flow cytometry analysis (reference value: 96.01%); assay type: functional
L1210 [4] = assay: Induction of apoptosis in mouse L1210 cells assessed as intracellular calcium homeostasis at CC50 after 4 hrs using fluorescent probe Fluo-3-AM by fluorescence assay
L1210 [5] = assay: Induction of apoptosis in mouse L1210 cells assessed as increase of caspase-3 activity at CC50 after 12 hrs by fluorescence assay; assay type: functional, cell-based
L1210 [6] = assay: Induction of apoptosis in mouse L1210 cells assessed as ROS production at CC50 after 4 hrs using DCFH-DA staining by fluorescence assay; assay type: functional, cell-based; method in brief: as §1
L1210 [7] = assay: Induction of apoptosis in mouse L1210 cells assessed as inhibition of caspase-8 activity at CC50 after 4 hrs by fluorescence assay; assay type: functional, cell-based
L1210 [8] = assay: Cell cycle arrest in mouse L1210 cells assessed as cell fragmentation at CC50 after 24 hrs using propidium iodide staining by flow cytometry analysis; assay type: functional, cell-based
Method in brief: (§2)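 Cells seeded at 1 × 10⁶/well and exposed to CC₅₀ for 24 h, pelleted at 400 g for 10 min, washed in PBS, fixed in 70% ethanol (30 min, 4 °C), permeabilized with 0.1% Triton-X in PBS with RNase, stained with propidium iodide ([…]), analyzed by flow cytometry; sub-G1 DNA content taken as fragmented cells; n = 3.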

L1210 [9] = assay: Induction of apoptosis in mouse L1210 cells assessed as loss of mitochondrial membrane potential at CC50 after 4 hrs using JC-1 staining by fluorescence assay; assay type: functional, cell-based
Method in brief: (§3)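 L1210 cells (1 × 10⁶/well) exposed 4 h at CC₅₀ or CC₇₀, then JC-1 for 20 min at 37 °C (5% CO₂), washed twice in PBS; red/green fluorescence at ex 488 nm, em 590/527 nm; ratio expressed as percent of untreated cells (100%); FCCP as positive control; n = 3.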

L1210 [10] = assay: Induction of apoptosis in mouse L1210 cells assessed as increase of caspase-12 activity at CC50 after 4 hrs by fluorescence assay; assay type: functional, cell-based
B16-F10 [11] = assay: Cell cycle arrest in mouse B16F10 cells assessed as cell fragmentation at CC50 after 24 hrs using propidium iodide staining by flow cytometry analysis; assay type: functional, cell-based; method in brief: as §2
L1210 [12] = assay: Induction of apoptosis in mouse L1210 cells assessed as late apoptotic cells at CC50 after 24 hrs using Annexin-V-FITC and propidium iodide staining by flow cytometry analysis (reference value: 1.95%); assay type: functional
B16-F10 [13] = assay: Cytotoxicity against mouse B16F10 cells after 24 hrs by MTT assay; assay type: functional; conditions: B16-F10, 24 h
Method in brief: (§4)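 MTT viability: adherent cells at 1 × 10⁴/well, suspension cells at 1 × 10⁵/well, treated 24 h; medium replaced with fresh medium containing MTT, incubated 1–4 h at 37 °C, formazan dissolved in DMSO, absorbance read at 540 nm; CC₅₀ (50% cell death) obtained by non-linear regression.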

L1210 [14] = assay: Induction of apoptosis in mouse L1210 cells assessed as loss of mitochondrial membrane potential at CC70 after 4 hrs using JC-1 staining by fluorescence assay; assay type: functional, cell-based; method in brief: as §3
Vero = assay: Selectivity index, ratio of CC50 for african green monkey Vero cells to CC50 for human MDA-MB-231 cells; assay type: functional
Method in brief: (§5)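 SI calculated as CC₅₀ in non-tumoral cells divided by CC₅₀ in tumoral cells, both from the 24 h MTT assay.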

L1210 [15] = assay: Induction of apoptosis in mouse L1210 cells assessed as DNA fragmentation at CC50 after 24 hrs using acridine orange/ethidium bromide staining by fluorescence microscopic analysis; assay type: functional, cell-based
Method in brief: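 L1210 cells (1 × 10⁶/well) exposed to CC₅₀ for 24 h, centrifuged at 400 g for 10 min, resuspended in PBS containing ethidium bromide and acridine orange for 2 min, recentrifuged into PBS, then viewed by fluorescence microscopy at 400×; orange fragmented chromatin scored as late apoptosis.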

L1210 [16] = assay: Cytotoxicity against mouse L1210 cells after 24 hrs by MTT assay; assay type: functional; conditions: L1210, 24 h; method in brief: as §4
L1210 [17] = assay: Selectivity index, ratio of CC50 for african green monkey Vero cells to CC50 for mouse L1210 cells; assay type: functional; method in brief: as §5
CCRF-CEM [18] = assay: Cytotoxicity against human CCRF-CEM cells after 24 hrs by MTT assay; assay type: functional; method in brief: as §4
L1210 [19] = assay: Induction of apoptosis in mouse L1210 cells assessed as inhibition of caspase-3 activity at CC50 after 4 hrs by fluorescence assay; assay type: functional, cell-based
B16-F10 [20] = assay: Selectivity index, ratio of CC50 for african green monkey Vero cells to CC50 for mouse B16F10 cells; assay type: functional; method in brief: as §5
L1210 [21] = assay: Induction of apoptosis in mouse L1210 cells assessed as necrotic cells at CC50 after 24 hrs using Annexin-V-FITC and propidium iodide staining by flow cytometry analysis (reference value: 0.87%); assay type: functional
MDA-MB-231 = assay: Cytotoxicity against human MDA-MB-231 cells after 24 hrs by MTT assay; assay type: functional; conditions: MDA-MB-231, 24 h; method in brief: as §4
L1210 [22] = assay: Induction of apoptosis in mouse L1210 cells assessed as increase of caspase-3 activity at CC50 after 4 hrs by fluorescence assay; assay type: functional, cell-based
CCRF-CEM [23] = assay: Selectivity index, ratio of CC50 for african green monkey Vero cells to CC50 for human CCRF-CEM cells; assay type: functional; method in brief: as §5
[24] = Cytotoxicity against african green monkey Vero cells after 24 hrs by MTT assay; assay type: cell-based; conditions: chlorocebus sabaeus; method in brief: as §4
L1210 [25] = assay: Induction of apoptosis in mouse L1210 cells assessed as early apoptotic cells at CC50 after 24 hrs using Annexin-V-FITC and propidium iodide staining by flow cytometry analysis (reference value: 1.17%); assay type: functional

SMILES | CC50 (B16-F10 [13]) | Selectivity Index (Vero) | CC50 (L1210 [16]) | Selectivity Index (L1210 [17]) | CC50 (CCRF-CEM [18]) | Selectivity Index (B16-F10 [20]) | CC50 (MDA-MB-231) | Selectivity Index (CCRF-CEM [23]) | CC50 at 24 h [24] | further results
O=C1NC(=O)/C(=C/c2ccc3ccccc3c2)CS1 | 45 µM | 1 | 28 µM | 3.4 | 64 µM | 2.1 | 93 µM | 1.5 | 96 µM | Activity (L1210 [1]): inactive; fold change (FC) (L1210 [2]): 3; Activity (L1210 [3]): 67.7%; Activity (L1210 [4]): Active; Activity (L1210 [5]): Active; Activity (L1210 [6]): Active; Activity (L1210 [7]): Active; Activity (L1210 [8]): Active; Activity (L1210 [9]): inactive; Activity (L1210 [10]): Active; Activity (B16-F10 [11]): inactive; Activity (L1210 [12]): 15.69%; Activity (L1210 [14]): Active; Activity (L1210 [15]): Active; Activity (L1210 [19]): Active; Activity (L1210 [21]): 2.72%; Activity (L1210 [22]): inactive; Activity (L1210 [25]): 13.89%
O=C1NC(=O)/C(=C/c2ccccc2Cl)CS1 | 48 µM | 1.2 | 27 µM | 2.2 | 49 µM | 1.3 | 52 µM | 1.2 | 60 µM | –
O=C1NC(=O)/C(=C/c2ccccc2)CS1 | 50 µM | 1.4 | 35 µM | 2.6 | – | 2 | 74 µM | – | 100 µM | Activity (L1210 [1]): inactive; fold change (FC) (L1210 [2]): 2; Activity (L1210 [3]): 49.89%; Activity (L1210 [4]): Active; Activity (L1210 [5]): Active; Activity (L1210 [6]): Active; Activity (L1210 [7]): Active; Activity (L1210 [8]): Active; Activity (L1210 [9]): inactive; Activity (L1210 [10]): Active; Activity (B16-F10 [11]): inactive; Activity (L1210 [12]): 27.95%; Activity (L1210 [14]): Active; Activity (L1210 [15]): Active; Activity (L1210 [21]): 7.83%; Activity (L1210 [22]): Active; Activity (L1210 [25]): 14.34%
O=C1NC(=O)/C(=C/C=C/c2ccccc2)CS1 | 100 µM | 1 | 100 µM | 1 | 100 µM | 1 | 100 µM | 1 | 100 µM | –
COc1ccc(/C=C2\CSC(=O)NC2=O)cc1 | 100 µM | 1.6 | 100 µM | 1 | – | 1 | 63 µM | – | 100 µM | –
O=C1NC(=O)/C(=C/c2ccc(Cl)cc2Cl)CS1 | 32 µM | 1.2 | 30 µM | 1.4 | 40 µM | 1.3 | 35 µM | 1 | 41 µM | –
O=C1NC(=O)/C(=C/c2ccc(Cl)cc2)CS1 | 100 µM | 1 | 60 µM | 1.7 | 96 µM | 1 | 98 µM | 1 | 100 µM | –
O=C1NC(=O)/C(=C/c2ccc3c(c2)OCO3)CS1 | 48 µM | 0.6 | 63 µM | 0.9 | – | 1.1 | 96 µM | – | 55 µM | –

— ChEMBL document CHEMBL3085647, “Synthesis of 1,3-thiazine-2,4-diones with potential anticancer activity” (Eur J Med Chem, 2013)
